Experimental data: publication PMC5634022 (Journal of Insect Science, 2014)

System: CarE (carboxylesterase, EC3.1.1.1), final purified
Test: esterase activity, Fast Blue B, Lineweaver-Burk
Format: biochemical, Dendrolimus superans
Details: read-out: K m (mol/liter); 35°C; kcat unit printed as s
Method in brief: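 Carboxylesterase from sixth-instar larval tissue homogenate, purified at 4°C by ammonium sulfate precipitation, Sephadex G-25, DEAE-52 and hydroxyapatite chromatography. Enzyme incubated 10 min at 35°C with α- or β-naphthyl acetate at five concentrations (0.1875–3.0 × 10^-4 mol/liter). Stopped with SDS/Fast Blue B; read at 600 nm. Km and Vmax from Lineweaver–Burk plots. Kcat from SDS-PAGE molecular weight and Vmax.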

CC(=O)Oc1ccc2ccccc2c1 [β-NA]
Km: 0.000162 mol/L
